Only some compounds are listed: those with a hit (about 4.3% of all), similar ones and a draw of the others.
APP 5'UTR act: APP 5'UTR luciferase reporter activation; SH-SY5Y APP 5'UTR luciferase reporter, luminescence; zero percent = DMSO vehicle wells; activation, % at 2 µM; 190,000 tested, 1% active;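 active = activation above a set limit, based on mean plus 3 SD of controls, cut at about 140% in these data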
STAT1 act: activators of IFN-gamma induced STAT1 signaling. NIH 3T3 STAT1-luciferase reporter, luminescence; 100% = IFN-gamma alone, no compound. 200,000 tested, 2.6% active. activation (% of control), % at 5.5 µM. AID 932;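 active = activation above the screen-wide mean activation plus 3 SD, cut at about 130% in these data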;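 also: raw ratio to IFN-gamma control signal so 100% means no change and 0% no light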
FLuc inh counter: inhibits firefly luciferase, flagging false hits in luciferase inhibition screens; P08659; ATPLite firefly luciferase biochemical luminescence, 10 min; inhibition, % at 10 µM; 200,000 tested, 1.5% active; AID 1006;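 active = inhibition above about 50% when tested at 10 µM, limit read from the data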
Target sequence (P08659 whole entry, looked up): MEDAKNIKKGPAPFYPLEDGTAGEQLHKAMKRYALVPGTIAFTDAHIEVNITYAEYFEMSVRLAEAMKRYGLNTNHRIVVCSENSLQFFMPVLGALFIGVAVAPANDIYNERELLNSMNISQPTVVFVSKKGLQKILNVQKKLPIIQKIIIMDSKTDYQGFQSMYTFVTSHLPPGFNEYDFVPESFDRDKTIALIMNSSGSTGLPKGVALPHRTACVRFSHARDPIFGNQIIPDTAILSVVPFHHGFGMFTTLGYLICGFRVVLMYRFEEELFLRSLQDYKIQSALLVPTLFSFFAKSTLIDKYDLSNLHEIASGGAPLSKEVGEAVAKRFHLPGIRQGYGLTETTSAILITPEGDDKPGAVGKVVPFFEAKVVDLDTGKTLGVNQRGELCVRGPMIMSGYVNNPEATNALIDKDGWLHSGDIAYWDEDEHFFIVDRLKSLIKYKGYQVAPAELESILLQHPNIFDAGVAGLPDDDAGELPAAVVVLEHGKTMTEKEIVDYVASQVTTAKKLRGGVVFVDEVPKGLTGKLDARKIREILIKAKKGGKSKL
FLuc act counter: affects firefly luciferase, flagging false hits in luciferase stimulation screens | P08659 | ATPlite luciferase biochemical, luminescence, 10 min; 0 = ATP-free wells, 1 = DMSO control | activation factor at 10 µM | 200,000 tested, under 10 active;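 active = luciferase activation factor, scaled between plate controls, of at least 2 with compound at 10 µM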
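assay system = Luciferase/luciferin detection reagent, cell-free biochemical luciferase assay | also added = ATP substrate | times = 10 min post-reagent at room temperature | measured by = luminescence from luciferase reaction | measure = luciferase activation, seen as luminescence increase over controls | benchmarks = low control with PBS replacing ATP, high control enzyme plus ATP without compound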
NF-kB neuron act: raises NF-kB expression in human neuronal cells. fold change at 12.5 µM. 190,000 tested, 1.6% active. NF-kB reporter expression; hits give high values; in the data active = fold change above about 3.3
The depositor's hits bear a star; . = no result shown; ! = not confirmed by another sample.

SMILES | APP 5'UTR act | STAT1 act | FLuc inh counter | FLuc act counter | NF-kB neuron act
O=C(Nc1ccccc1)c1ccc2snnc2c1 | -8 | 111 | 1 | 1 | 1.4
Cc1ccc(Cl)cc1NC(=S)N1CCC(c2ccccc2)C1 (stereo not drawn) | 9 | 108 | 5 | 0.9 | 1.2
CCc1ccc(OCc2cnc(Cl)s2)cc1 | 6 | 131* | 10 | 0.9 | 1.5
O=C(Nc1ccc(-c2csc(-c3ccccc3)n2)cc1)c1ccccc1Cl | 0 | 103 | -3 | 1 | 1.1
Cc1cc(C)n2nc(S(=O)(=O)NC3CCCCC3)nc2n1 | 14 | 106 | -2 | 1 | 1.1
O=C(c1cccs1)c1ccc(-c2cccs2)s1 | 158* | 77 | 78* | 0.2 | 5.3*
O=C(CCN1C(=O)c2ccccc2C1=O)N1CCOCC1 | 16 | 101 | -5 | 1.1 | 1.3
CC(C)Oc1ccc(C(=O)Nc2nnc(SCC(=O)N3CCOCC3)s2)cc1 | 88 | 81 | 97* | 0 | 1.1
O=C(Nc1ccc(NC(=O)C2CCCCC2)nc1)c1cccs1 | 49 | 132* | 0 | 1 | 1.9
COc1ccc(NC(=O)c2cc(=O)[nH]c(=O)[nH]2)cc1S(=O)(=O)Nc1ccccc1Cl | 0 | 105 | -4 | 1 | 1.1
CCn1nc(C(=O)OCC(=O)c2cc(C)n(Cc3cccs3)c2C)c2ccccc2c1=O | -3 | 116 | 58* | 0.4 | 1.1
CCCSc1cc(=O)n(-c2ccc(F)cc2)nc1C(=O)OCC | 14 | 91 | -7 | 1.1 | 0.79
O=C(NCCc1ccccn1)c1ccc(OC(F)F)cc1 | 99 | 122 | 65* | 0.3 | 3.3
Cc1ccccc1C(=O)N1CCN(c2ccc([N+](=O)[O-])c(N3CCOCC3)c2)CC1 | 9 | 84 | -2 | 1 | 0.88
N/C(=N\OCc1ccc([N+](=O)[O-])cc1)c1ccncc1 | 42 | 115 | 55* | 0.5 | 2
CNC(=O)c1sc(-c2ccc(Cl)cc2)nc1C | . | 142* | 2 | 1 | 2.1
O=C(N/N=C/c1ccc(Cl)cc1Cl)c1n[nH]c2c1CCCC2 | -10 | 120 | 11 | 0.9 | 1.1
CC(C)(CNC(=O)COc1ccccc1Cc1ccccc1)N1CCOCC1 | 8 | 89 | -4 | 1 | 1.1
CC(NC(=O)c1ccco1)C(c1cccs1)N1CCOCC1 (stereo not drawn) | -1 | 99 | -4 | 1 | 1.1
Cn1/c(=N/N=C/c2ccc(N3CCOCC3)cc2)sc2ccccc21 | 24 | 129* | 23 | 0.8 | 1.8
CC(C)CCn1c(=O)c2ccccc2n2c(CN3CCOCC3)nnc12 | 31 | 92 | -1 | 1 | 1.4
Cc1ccnc(NC(=O)c2ccc(N3C(=O)CCC3=O)cc2)c1 | 2 | 126 | 79* | 0.2 | 1.4
Cc1ccc(OCC(=O)NCCc2c[nH]c3ccccc23)cc1 | -7 | 96 | -2 | 1 | 1.2
CCCOc1ccc(C(=O)Nc2ccc(Cl)cn2)cc1 | 137* | 102 | 53* | 0.5 | 8.6*
N#C/C(=C/c1ccc(-c2cc(C(=O)O)cc(C(=O)O)c2)o1)c1nc2ccccc2s1 | -3 | 97 | 32 | 0.7 | 1.1
SMILES | APP 5'UTR act | STAT1 act | FLuc inh counter | FLuc act counter | NF-kB neuron act
C=CCc1ccc(OCCOc2cccc3ccc(C)nc23)c(OC)c1 | 17 | 102 | 6 | 0.9 | 1.3
CN(C)c1ccc(NC(=O)Oc2ccccc2)cc1 | 126 | 130* | 74* | 0.3 | 1.5
CO/N=C/c1ccc(N2CCCC2)c([N+](=O)[O-])c1 | 15 | 130* | 18 | 0.8 | 2.2
Cc1ccc(NC(=O)c2oc3ccccc3c2NC(=O)C2CCCO2)cc1C (stereo not drawn) | 176* | 127 | 2 | 1 | .
Nc1cccc(-c2nc3ccccc3[nH]2)c1 | 69 | 122 | 39 | 0.6 | 2.3
C[C@]12CCC(=O)C=C1CC[C@@H]1[C@@H]2[C@@H](O)C[C@@]2(C)[C@H]1CC[C@]2(O)C(=O)COC(=O)CCC(=O)O | 70 | 129*! | -4 | 1 | 1
CSc1ncccc1C(=O)Nc1ccc(F)c(F)c1F | -17 | 110 | -4 | 1 | 1.2
Nn1c(SCc2ccccc2)nc2c(cnn2-c2ccccc2)c1=O | 93 | 135* | -3 | 1 | 2.1
O=C(CSc1nnc(-c2csc3c2CCCC3)o1)Nc1ccccc1 | 203* | 138* | 0 | 1 | 3.4*
Cc1c(C#N)c(O)n(CCO)c(=O)c1N=Nc1ccc(S(N)(=O)=O)cc1 | 14 | 95 | -4 | 1 | 1
N#Cc1c(N2C(=O)Nc3ccccc3N2O)sc2c1CCCCCC2 | 0 | 101 | 56* | 0.4 | 1.2
COc1ccc(/C=C/C(=O)Nc2ccccc2C(=O)O)cc1 | 152* | 63 | 95* | 0.1 | 3
CNc1ccccc1C(=O)OCC(=O)c1ccc(F)cc1 | 8 | 132* | 41 | 0.6 | 1.6
CN(C)c1ccc(NC(=S)c2ccccn2)cc1 | 58 | 40 | 95* | 0.1 | 1.6
COC(=O)c1ccc(N=NNc2ccc(C(=O)OC)cc2)cc1 | 127 | 148* | -1 | 1 | 3.5*
Cc1ccccc1-c1nnn(CC(=O)Nc2ccc3c(c2)OCCO3)n1 | 0 | 102 | -1 | 1 | 1.1
Cc1nnc(SCC(=O)c2cc(C)n(C3CC3)c2C)s1 | 65 | 136* | 14 | 0.9 | 2.6
O=C(COC(=O)c1cccnc1Cl)c1ccc(Cl)cc1Cl | -1 | 102 | 78* | 0.2 | 0.98
CCOc1ccc2nc(N3CCC(C(=O)N4CCN(C5CCCCC5)CC4)CC3)sc2c1 | 12 | 117 | 26 | 0.7 | 1
Cc1cccc(NC(=S)NC(=O)c2cccs2)n1 | 82 | 120 | 45 | 0.6 | 2
COc1ccc(-c2nc(-c3ccc(Br)o3)no2)cc1OC | 5 | 126 | 4 | 1 | 1.8
N#Cc1ccc(N2Cc3ccccc3C2=NC(=O)c2cccnc2Cl)cc1 | 2 | 107 | 26 | 0.7 | 5*
O=C(NCCc1c[nH]c2ccccc12)C(=O)NCC(c1ccco1)N1CCN(c2ccccc2F)CC1 (stereo not drawn) | -5 | 101 | -6 | 1.1 | 1.2
Cc1cc(C(=O)CN2CCCCC2)c(C)n1-c1ccc(F)cc1 | 29 | 130* | -5 | 1 | 1.2
CC(CCc1ccccc1)NC(=O)C(=O)NCCc1ccccc1 (stereo not drawn) | 18 | 99 | -4 | 1 | 1
SMILES | APP 5'UTR act | STAT1 act | FLuc inh counter | FLuc act counter | NF-kB neuron act
CCOC(=O)c1nn(-c2ccc(C)cc2)cc1O | 137* | 108 | 59* | 0.4 | 4.1*
CCn1c(/C=C\c2ccccc2C)nc2ccccc2c1=O | 7 | 100 | -5 | 1.1 | 1
Cc1ccc(C(=O)Nc2ccc3cn[nH]c3c2)cc1S(=O)(=O)N1CCOCC1 | 2 | 130* | 17 | 0.8 | .
O=C(Nc1ccc2c(c1)OCCO2)NC1CCCCC1 | 138* | 129* | 71* | 0.3 | 5.2*
COC(=O)C1SCC2C(=O)N(Cc3ccc(Cl)c(Cl)c3)CC(=O)N21 (stereo not drawn) | -14 | 113 | -1 | 1 | 1.1
O=c1c2ccccc2nc2n1CCC2 | -16 | 101 | -12 | 1.1 | 1
O=C(N/N=C/c1ccc(Br)s1)c1ccncc1 | 2 | 104 | 3 | 1 | 0.79

Source: PubChem BioAssay (several laboratories)
